According to ChEMBL document CHEMBL1133721, “Antitumor polycyclic acridines. 7. Synthesis and biological properties of DNA affinic tetra- and pentacyclic acridines” (J Med Chem, 2000):

system: NCI-H358; assay: Inhibitory activity against NCI-H358 cell line using MTT assay(mutant p53); assay type: functional, cell-based; conditions: Homo sapiens
Outline: (§1)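 Cells were grown in RPMI 1640 with 2 mM L-glutamine, penicillin/streptomycin and 10% heat-inactivated FCS. Drugs were taken from 10 mM DMSO stocks. Viability was read by MTT at 0.4 mg/mL final for 4 h at 37 °C, with formazan dissolved in DMSO plus glycine buffer and read at 550 nm. IC50 is the concentration halving absorbance versus untreated controls, taken from dose-response curves.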

Question: How did the IC50 turn out when `COc1cccc2c1C(=O)c1c(O)c3c(c(O)c1C2=O)C[C@@](O)(C(=O)CO)C[C@@H]3O[C@H]1C[C@H](N)[C@H](O)[C@H](C)O1` [DOXORUBICIN] was run?
Answer: 0.13 µM

Question: `N#CCCCc1cc2cccc3c2c(n1)-c1ccccc1N3` was tested. Which IC50 did it give?
Answer: 2.01 µM

Question: With `COc1cc([C@@H]2c3cc4c(cc3[C@@H](O[C@@H]3O[C@@H]5CO[C@@H](C)O[C@H]5[C@H](O)[C@H]3O)[C@H]3COC(=O)[C@H]23)OCO4)cc(OC)c1O` [ETOPOSIDE] as the molecule, how does the IC50 read?
Answer: 1.5 µM

system: NCI-H322M; assay: Inhibitory activity against NCI-H322 cell line using MTT assay(mutant p53); assay type: functional, cell-based; conditions: Homo sapiens; outline: as §1

Question: With `COc1cccc2c1C(=O)c1c(O)c3c(c(O)c1C2=O)C[C@@](O)(C(=O)CO)C[C@@H]3O[C@H]1C[C@H](N)[C@H](O)[C@H](C)O1` [DOXORUBICIN] as the molecule, how does the IC50 read?
Answer: 0.03 µM

Question: `N#CCCCc1cc2cccc3c2c(n1)-c1ccccc1N3` was tested. Which IC50 did it give?
Answer: 1.53 µM

Question: Which IC50 does the source give for `COc1cc([C@@H]2c3cc4c(cc3[C@@H](O[C@@H]3O[C@@H]5CO[C@@H](C)O[C@H]5[C@H](O)[C@H]3O)[C@H]3COC(=O)[C@H]23)OCO4)cc(OC)c1O` [ETOPOSIDE] here?
Answer: 1.59 µM

system: MDA-MB-231; assay: Inhibitory activity against MDA-231 cell line using MTT assay (ER-,EGFR+,mutant p53); assay type: functional, cell-based; conditions: Homo sapiens; outline: as §1

Question: How did the IC50 turn out when `COc1cccc2c1C(=O)c1c(O)c3c(c(O)c1C2=O)C[C@@](O)(C(=O)CO)C[C@@H]3O[C@H]1C[C@H](N)[C@H](O)[C@H](C)O1` [DOXORUBICIN] was run?
Answer: 0.006 µM

Question: `N#CCCCc1cc2cccc3c2c(n1)-c1ccccc1N3` was tested. Which IC50 did it give?
Answer: 2.05 µM

Question: With `COc1cc([C@@H]2c3cc4c(cc3[C@@H](O[C@@H]3O[C@@H]5CO[C@@H](C)O[C@H]5[C@H](O)[C@H]3O)[C@H]3COC(=O)[C@H]23)OCO4)cc(OC)c1O` [ETOPOSIDE] as the molecule, how does the IC50 read?
Answer: 0.15 µM

system: NCI-H460; assay: Inhibitory activity against H460pv8 cell line using MTT assay; assay type: functional, cell-based; conditions: Homo sapiens
Outline: (§2)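 This is a 7-day MTT assay in RPMI 1640 with 2 mM L-glutamine, antibiotics and 10% heat-inactivated FCS. The H460pv8/eto variant was kept in 1 µM etoposide. MTT was used at 0.4 mg/mL final for 4 h at 37 °C, and formazan was dissolved in DMSO/glycine buffer and read at 550 nm. IC50 is the 50% absorbance reduction versus untreated controls, from dose-response curves.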

Question: How did the IC50 turn out when `COc1cccc2c1C(=O)c1c(O)c3c(c(O)c1C2=O)C[C@@](O)(C(=O)CO)C[C@@H]3O[C@H]1C[C@H](N)[C@H](O)[C@H](C)O1` [DOXORUBICIN] was run?
Answer: 0.004 µM

Question: Which IC50 does the source give for `N#CCCCc1cc2cccc3c2c(n1)-c1ccccc1N3` here?
Answer: 1.12 µM

Question: Which IC50 does the source give for `COc1cc([C@@H]2c3cc4c(cc3[C@@H](O[C@@H]3O[C@@H]5CO[C@@H](C)O[C@H]5[C@H](O)[C@H]3O)[C@H]3COC(=O)[C@H]23)OCO4)cc(OC)c1O` [ETOPOSIDE] here?
Answer: 0.39 µM

system: NCI-H460; assay: Inhibitory activity against NCI-H460 cell line using MTT assay(Wild type p53); assay type: functional, cell-based; conditions: Homo sapiens; outline: as §1

Question: Which IC50 does the source give for `COc1cccc2c1C(=O)c1c(O)c3c(c(O)c1C2=O)C[C@@](O)(C(=O)CO)C[C@@H]3O[C@H]1C[C@H](N)[C@H](O)[C@H](C)O1` [DOXORUBICIN] here?
Answer: 0.01 µM

Question: For `N#CCCCc1cc2cccc3c2c(n1)-c1ccccc1N3`, which IC50 is on record?
Answer: 1.17 µM

Question: For `COc1cc([C@@H]2c3cc4c(cc3[C@@H](O[C@@H]3O[C@@H]5CO[C@@H](C)O[C@H]5[C@H](O)[C@H]3O)[C@H]3COC(=O)[C@H]23)OCO4)cc(OC)c1O` [ETOPOSIDE], which IC50 is on record?
Answer: 0.1 µM

system: A549; assay: Inhibitory activity against A549 cell line using MTT assay(Wild type p53); assay type: functional, cell-based; conditions: Homo sapiens; outline: as §1

Question: How did the IC50 turn out when `COc1cccc2c1C(=O)c1c(O)c3c(c(O)c1C2=O)C[C@@](O)(C(=O)CO)C[C@@H]3O[C@H]1C[C@H](N)[C@H](O)[C@H](C)O1` [DOXORUBICIN] was run?
Answer: 0.004 µM

Question: For `N#CCCCc1cc2cccc3c2c(n1)-c1ccccc1N3`, which IC50 is on record?
Answer: 1.33 µM

Question: `COc1cc([C@@H]2c3cc4c(cc3[C@@H](O[C@@H]3O[C@@H]5CO[C@@H](C)O[C@H]5[C@H](O)[C@H]3O)[C@H]3COC(=O)[C@H]23)OCO4)cc(OC)c1O` [ETOPOSIDE] was tested. Which IC50 did it give?
Answer: 0.16 µM

system: ZR-75-1; assay: Inhibitory activity against ZR-75-1 cell line using MTT assay (ER+,pgr+,mutant p53); assay type: functional, cell-based; conditions: Homo sapiens; outline: as §1

Question: With `COc1cccc2c1C(=O)c1c(O)c3c(c(O)c1C2=O)C[C@@](O)(C(=O)CO)C[C@@H]3O[C@H]1C[C@H](N)[C@H](O)[C@H](C)O1` [DOXORUBICIN] as the molecule, how does the IC50 read?
Answer: 0.009 µM

Question: How did the IC50 turn out when `N#CCCCc1cc2cccc3c2c(n1)-c1ccccc1N3` was run?
Answer: 2.7 µM

Question: `COc1cc([C@@H]2c3cc4c(cc3[C@@H](O[C@@H]3O[C@@H]5CO[C@@H](C)O[C@H]5[C@H](O)[C@H]3O)[C@H]3COC(=O)[C@H]23)OCO4)cc(OC)c1O` [ETOPOSIDE] was tested. Which IC50 did it give?
Answer: 0.24 µM

system: NCI-H226; assay: Inhibitory activity against NCI-H226 cell line using MTT assay(mutant p53); assay type: functional, cell-based; conditions: Homo sapiens; outline: as §1

Question: How did the IC50 turn out when `COc1cccc2c1C(=O)c1c(O)c3c(c(O)c1C2=O)C[C@@](O)(C(=O)CO)C[C@@H]3O[C@H]1C[C@H](N)[C@H](O)[C@H](C)O1` [DOXORUBICIN] was run?
Answer: 0.008 µM

Question: With `N#CCCCc1cc2cccc3c2c(n1)-c1ccccc1N3` as the molecule, how does the IC50 read?
Answer: 1.21 µM

Question: For `COc1cc([C@@H]2c3cc4c(cc3[C@@H](O[C@@H]3O[C@@H]5CO[C@@H](C)O[C@H]5[C@H](O)[C@H]3O)[C@H]3COC(=O)[C@H]23)OCO4)cc(OC)c1O` [ETOPOSIDE], which IC50 is on record?
Answer: 0.24 µM

system: F460pv8/eto; assay: Inhibitory activity against […] using MTT assay; assay type: functional, cell-based; conditions: Homo sapiens; outline: as §2

Question: For `COc1cccc2c1C(=O)c1c(O)c3c(c(O)c1C2=O)C[C@@](O)(C(=O)CO)C[C@@H]3O[C@H]1C[C@H](N)[C@H](O)[C@H](C)O1` [DOXORUBICIN], which IC50 is on record?
Answer: 0.02 µM

Question: `COc1cc([C@@H]2c3cc4c(cc3[C@@H](O[C@@H]3O[C@@H]5CO[C@@H](C)O[C@H]5[C@H](O)[C@H]3O)[C@H]3COC(=O)[C@H]23)OCO4)cc(OC)c1O` [ETOPOSIDE] was tested. Which IC50 did it give?
Answer: 0.74 µM

system: NCI-H647; assay: Inhibitory activity against NCI-H647 cell line using MTT assay(mutant p53); assay type: functional, cell-based; conditions: Homo sapiens; outline: as §1

Question: With `COc1cccc2c1C(=O)c1c(O)c3c(c(O)c1C2=O)C[C@@](O)(C(=O)CO)C[C@@H]3O[C@H]1C[C@H](N)[C@H](O)[C@H](C)O1` [DOXORUBICIN] as the molecule, how does the IC50 read?
Answer: < 0.001 µM

Question: Which IC50 does the source give for `N#CCCCc1cc2cccc3c2c(n1)-c1ccccc1N3` here?
Answer: 1.68 µM

Question: Which IC50 does the source give for `COc1cc([C@@H]2c3cc4c(cc3[C@@H](O[C@@H]3O[C@@H]5CO[C@@H](C)O[C@H]5[C@H](O)[C@H]3O)[C@H]3COC(=O)[C@H]23)OCO4)cc(OC)c1O` [ETOPOSIDE] here?
Answer: 0.08 µM

system: T47D; assay: Inhibitory activity against T47D cell line using MTT assay (ER+,mutant p53); assay type: functional, cell-based; conditions: Homo sapiens; outline: as §1

Question: How did the IC50 turn out when `COc1cccc2c1C(=O)c1c(O)c3c(c(O)c1C2=O)C[C@@](O)(C(=O)CO)C[C@@H]3O[C@H]1C[C@H](N)[C@H](O)[C@H](C)O1` [DOXORUBICIN] was run?
Answer: 0.007 µM

Question: How did the IC50 turn out when `N#CCCCc1cc2cccc3c2c(n1)-c1ccccc1N3` was run?
Answer: 3.59 µM

Question: Which IC50 does the source give for `COc1cc([C@@H]2c3cc4c(cc3[C@@H](O[C@@H]3O[C@@H]5CO[C@@H](C)O[C@H]5[C@H](O)[C@H]3O)[C@H]3COC(=O)[C@H]23)OCO4)cc(OC)c1O` [ETOPOSIDE] here?
Answer: 0.16 µM

system: MCF7; assay: Inhibitory activity against MCF-7 wt cell line using MTT assay (ER+,pgR+,wildtype p53); assay type: functional, cell-based; conditions: Homo sapiens; outline: as §1

Question: `COc1cccc2c1C(=O)c1c(O)c3c(c(O)c1C2=O)C[C@@](O)(C(=O)CO)C[C@@H]3O[C@H]1C[C@H](N)[C@H](O)[C@H](C)O1` [DOXORUBICIN] was tested. Which IC50 did it give?
Answer: 0.001 µM

Question: Which IC50 does the source give for `N#CCCCc1cc2cccc3c2c(n1)-c1ccccc1N3` here?
Answer: 3.79 µM

Question: For `COc1cc([C@@H]2c3cc4c(cc3[C@@H](O[C@@H]3O[C@@H]5CO[C@@H](C)O[C@H]5[C@H](O)[C@H]3O)[C@H]3COC(=O)[C@H]23)OCO4)cc(OC)c1O` [ETOPOSIDE], which IC50 is on record?
Answer: 0.085 µM

system: NCI-H460; assay: Inhibitory activity against NCI-H460 cell line using MTT assay; assay type: functional, cell-based; conditions: Homo sapiens; outline: as §2

Question: For `COc1cccc2c1C(=O)c1c(O)c3c(c(O)c1C2=O)C[C@@](O)(C(=O)CO)C[C@@H]3O[C@H]1C[C@H](N)[C@H](O)[C@H](C)O1` [DOXORUBICIN], which IC50 is on record?
Answer: 0.01 µM

Question: How did the IC50 turn out when `N#CCCCc1cc2cccc3c2c(n1)-c1ccccc1N3` was run?
Answer: 1.17 µM

Question: With `COc1cc([C@@H]2c3cc4c(cc3[C@@H](O[C@@H]3O[C@@H]5CO[C@@H](C)O[C@H]5[C@H](O)[C@H]3O)[C@H]3COC(=O)[C@H]23)OCO4)cc(OC)c1O` [ETOPOSIDE] as the molecule, how does the IC50 read?
Answer: 0.1 µM

system: MDA-MB-468; assay: Inhibitory activity against MDA-468 cell line using MTT assay (ER-, amplified EGFR, mutant p53); assay type: functional, cell-based; conditions: Homo sapiens; outline: as §1

Question: Which IC50 does the source give for `COc1cccc2c1C(=O)c1c(O)c3c(c(O)c1C2=O)C[C@@](O)(C(=O)CO)C[C@@H]3O[C@H]1C[C@H](N)[C@H](O)[C@H](C)O1` [DOXORUBICIN] here?
Answer: 0.005 µM

Question: For `N#CCCCc1cc2cccc3c2c(n1)-c1ccccc1N3`, which IC50 is on record?
Answer: 1.87 µM

Question: Which IC50 does the source give for `COc1cc([C@@H]2c3cc4c(cc3[C@@H](O[C@@H]3O[C@@H]5CO[C@@H](C)O[C@H]5[C@H](O)[C@H]3O)[C@H]3COC(=O)[C@H]23)OCO4)cc(OC)c1O` [ETOPOSIDE] here?
Answer: 0.6 µM

system: SK-BR-3; assay: Inhibitory activity against SKBR-3 cell line using MTT assay (ER-amplified erB2,mutant p53); assay type: functional, cell-based; conditions: Homo sapiens; outline: as §1

Question: Which IC50 does the source give for `COc1cccc2c1C(=O)c1c(O)c3c(c(O)c1C2=O)C[C@@](O)(C(=O)CO)C[C@@H]3O[C@H]1C[C@H](N)[C@H](O)[C@H](C)O1` [DOXORUBICIN] here?
Answer: 0.02 µM

Question: How did the IC50 turn out when `N#CCCCc1cc2cccc3c2c(n1)-c1ccccc1N3` was run?
Answer: 3.45 µM

Question: `COc1cc([C@@H]2c3cc4c(cc3[C@@H](O[C@@H]3O[C@@H]5CO[C@@H](C)O[C@H]5[C@H](O)[C@H]3O)[C@H]3COC(=O)[C@H]23)OCO4)cc(OC)c1O` [ETOPOSIDE] was tested. Which IC50 did it give?
Answer: 0.3 µM
